Laboratory results published in ChEMBL document CHEMBL2440077, “Synthesis and antiprotozoal activity of dicationic 2,6-diphenylpyrazines and aza-analogues” (Bioorg Med Chem, 2013).
Calls of active or inactive are those of the source. No cut-off for these calls is given here.

Columns and labels:
L6 = assay: Cytotoxicity against rat L6 cells assessed as cell viability after 70 hrs by Alamar blue assay; assay type: cell-based; settings: L6, 70 h
[1] = tested on: Trypanosoma brucei brucei; assay: Antitrypanosomal activity against Trypanosoma brucei brucei GVR35 infected in NMRI mouse assessed as mouse survival at 100 mg/kg, po administered on day 21 post infection for 5 days measured up to 180 days; assay type: functional
Procedure, shortened: (§1)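 Oral dosing in the T. b. brucei GVR35 second-stage (CNS) mouse model, daily for 5 or 10 days. Cure means survival for more than 180 days after infection with no parasitemia relapse. Mean survival days are computed across mice with and without relapse.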

[2] = tested on: Trypanosoma brucei rhodesiense; assay: Antitrypanosomal activity against Trypanosoma brucei rhodesiense STIB900 assessed as parasite growth inhibition after 70 hrs by Alamar blue assay; assay type: functional, organism-based; settings: STIB900, 70 h
[3] = tested on: Trypanosoma brucei brucei; assay: Antitrypanosomal activity against Trypanosoma brucei brucei GVR35 infected in NMRI mouse assessed as cured animal at 100 mg/kg, po administered on day 21 post infection for 5 days measured up to 180 days; assay type: functional, organism-based; parameters: dose 100 mg/kg
Procedure, shortened: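 Second-stage CNS model, oral dosing. A cure is survival beyond 180 days after infection without parasitemia relapse. Mean survival days are computed from mice with and without relapse. Reference diamidine control given once at 40 mg/kg ip.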

Plasmodium falciparum [4] = assay: Antiplasmodial activity against Plasmodium falciparum K1 assessed as [3H]-hypoxanthine incorporation after 48 hrs by liquid scintillation counting analysis; assay type: functional, organism-based
Liver [5] = assay: Half life in Swiss Webster mouse liver S9 fraction by UV-HPLC analysis; assay type: ADME, subcellular
[6] = tested on: Trypanosoma brucei rhodesiense; assay: Antitrypanosomal activity against Trypanosoma brucei rhodesiense STIB900 infected in NMRI mouse assessed as mouse survival at 5 mg/kg, ip administered on day 3 post infection for 4 days measured up to 60 days; assay type: functional; settings: route intraperitoneal
[7] = tested on: Trypanosoma brucei rhodesiense; assay: Antitrypanosomal activity against Trypanosoma brucei rhodesiense STIB900 infected in NMRI mouse assessed as mouse survival at 20 mg/kg, ip administered on day 3 post infection for 4 days measured up to 60 days; assay type: functional; settings: route intraperitoneal
[8] = tested on: Trypanosoma brucei rhodesiense; assay: Antitrypanosomal activity against Trypanosoma brucei rhodesiense STIB900 infected in NMRI mouse assessed as cured animal at 20 mg/kg, ip administered on day 3 post infection for 4 days measured up to 60 days; assay type: functional, organism-based; parameters: dose 20 mg/kg
Procedure, shortened: (§2)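 Acute-stage mouse model: compound dosed daily for 4 days. A cure is a mouse surviving parasite-free for 60 days. Average days of survival also recorded.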

Liver microsomes = assay: Half life in human liver microsomes by UV-HPLC analysis; assay type: ADME, Microsome
Procedure, shortened: (§3)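 Substrate at 10 μM with 0.5 mg/ml pooled human or mouse liver microsomes, 0.5% DMSO, in 100 mM phosphate pH 7.4 with 3.3 mM MgCl2. After 5-min pre-equilibration at 37°C, 1 mM β-NADPH is added; triplicates.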

Liver [9] = assay: Half life in mouse liver microsomes by UV-HPLC analysis; assay type: ADME, Microsome; procedure, shortened: as §3
[10] = tested on: Trypanosoma brucei rhodesiense; assay: Antitrypanosomal activity against Trypanosoma brucei rhodesiense STIB900 infected in NMRI mouse assessed as mouse survival at 100 mg/kg, ip administered on day 3 post infection for 4 days measured up to 60 days; assay type: functional; settings: route intraperitoneal
[11] = tested on: Trypanosoma brucei rhodesiense; assay: Antitrypanosomal activity against Trypanosoma brucei rhodesiense STIB900 infected in NMRI mouse assessed as cured animal at 100 mg/kg, ip administered on day 3 post infection for 4 days measured up to 60 days; assay type: functional, organism-based; parameters: dose 100 mg/kg; procedure, shortened: as §2
[12] = tested on: Trypanosoma brucei rhodesiense; assay: Antitrypanosomal activity against Trypanosoma brucei rhodesiense STIB900 infected in NMRI mouse assessed as cured animal at 5 mg/kg, ip administered on day 3 post infection for 4 days measured up to 60 days; assay type: functional, organism-based; parameters: dose 5 mg/kg; procedure, shortened: as §2
[13] = tested on: Trypanosoma brucei rhodesiense; assay: Antitrypanosomal activity against Trypanosoma brucei rhodesiense STIB900 infected in NMRI mouse assessed as cured animal at 10 mg/kg, ip administered on day 3 post infection for 4 days measured up to 60 days; assay type: functional, organism-based; parameters: dose 10 mg/kg; procedure, shortened: as §2
Plasmodium falciparum [14] = assay: Potency index, ratio of pentamidine IC50 to compound IC50 for Plasmodium falciparum K1; assay type: functional
[15] = tested on: Trypanosoma brucei brucei; assay: Antitrypanosomal activity against Trypanosoma brucei brucei GVR35 infected in NMRI mouse assessed as mouse survival at 100 mg/kg, po administered on day 21 post infection for 10 days measured up to 180 days; assay type: functional; procedure, shortened: as §1

Row | Structure (SMILES) | IC50 (L6) | IC50 [2] | IC50 (Plasmodium falciparum [4]) | Survival [6] | further results
1 | N/C(=N\O)c1ccc(-c2cncc(-c3ccc(/C(N)=N\O)nc3)n2)cn1 | > 190 µM | 95.4 µM | 0.785 µM | – | MSD [1]: 95.2 days; Activity [3]: inactive; t1/2 (Liver [5]): 51 min
2 | N=C(N)c1ccc(-c2cncc(-c3ccc(C(=N)N)nc3)n2)cn1 | 24.4 µM | 0.0048 µM | 0.085 µM | >36.5 days | –
3 | N=C(N)c1ccc(-c2ccc(-c3ccc(C(=N)N)cn3)o2)nc1 | 83 µM | – | – | >49.5 days | Survival [7]: >60 days; Activity [8]: Active
4 | Cc1cc(C(=N)N)ccc1-c1cncc(-c2ccc(C(=N)N)cc2C)n1 | 117 µM | 0.462 µM | 0.323 µM | – | –
5 | CO/N=C(\N)c1ccc(-c2cncc(-c3ccc(/C(N)=N\OC)nc3)n2)cn1 | > 212 µM | 7.87 µM | 0.328 µM | – | t1/2 (Liver microsomes): 14 min; t1/2 (Liver [9]): 59 min
6 | CO/N=C(\N)c1ccc(-c2cncc(-c3ccc(/C(N)=N\OC)cc3)n2)cn1 | > 185 µM | 194 µM | 0.453 µM | – | t1/2 (Liver microsomes): 6.5 min; t1/2 (Liver [9]): 35 min
7 | N=C(NO)c1ccc(-c2ccc(-c3ccc(/C(N)=N\O)cc3)o2)cc1 | – | – | – | – | Survival [10]: 50 days; Activity [11]: inactive; t1/2 (Liver [5]): 29 min
8 | N=C(N)c1ccc(-c2cncc(-c3ccc(C(=N)N)nc3)n2)cc1 | 34.1 µM | 0.006 µM | 0.01 µM | >60 days | –
9 | N/C(=N\O)c1ccc(-c2cncc(-c3ccc(/C(N)=N/O)nc3)n2)cc1 | 5 µM | 10.8 µM | 0.453 µM | – | t1/2 (Liver [5]): 36 min
10 | N=C(N)c1ccc(-c2cncc(-c3ccc(C(=N)N)cn3)n2)cc1 | 117 µM | 0.014 µM | 0.052 µM | >60 days | Activity [12]: Active
11 | N/C(=N\O)c1ccc(-c2cncc(-c3ccc(/C(N)=N/O)cc3)n2)cc1 | 2.9 µM | 7.95 µM | 0.87 µM | – | MSD [1]: 69 days; Activity [13]: inactive; Activity [3]: inactive; t1/2 (Liver [5]): 1.9 min
12 | N=C(N)c1ccc(-c2cncc(-c3ccc(C(=N)N)cc3)n2)cc1 | 80.8 µM | 0.0058 µM | 0.01 µM | >53.5 days | Ratio IC50 (Plasmodium falciparum [14]): 5
13 | N=C(N)c1ccc(-c2cnc(-c3ccc(C(=N)N)cc3)cn2)cc1 | – | – | – | 36.5 days | Activity [12]: inactive
14 | N=C(N)c1ccc(-c2ccc(-c3ccc(C(=N)N)cn3)o2)cc1 | – | – | – | >54.5 days | Survival [7]: >60 days; Activity [8]: Active
15 | CO/N=C(\N)c1ccc(-c2ccc(-c3ccc(/C(N)=N/OC)cn3)o2)nc1 | – | – | – | – | MSD [1]: >180 days; Activity [3]: Active
16 | CO/N=C(\N)c1ccc(-c2cncc(-c3ccc(/C(N)=N\OC)cc3)n2)nc1 | > 180 µM | 25.3 µM | 5.6 µM | – | t1/2 (Liver microsomes): 7.6 min; t1/2 (Liver [9]): 210 min
17 | N/C(=N\O)c1ccc(-c2cncc(-c3ccc(/C(N)=N/O)cn3)n2)nc1 | > 196 µM | 90.6 µM | 7.01 µM | – | t1/2 (Liver [5]): 20 min
18 | N=C(N)c1ccc(-c2cncc(-c3ccc(C(=N)N)cn3)n2)nc1 | 139 µM | 0.037 µM | 0.031 µM | >53.75 days | –
19 | N/C(=N\O)c1ccc(-c2cncc(-c3ccc(/C(N)=N/O)cn3)n2)cc1 | 24.6 µM | 7.78 µM | 8.4 µM | – | t1/2 (Liver [5]): 30 min
20 | N=C(N)c1ccc(-c2cncc(-c3ccc(C(=N)N)cc3F)n2)c(F)c1 | 29.8 µM | 0.027 µM | – | >41 days | Activity [12]: inactive
21 | N=C(N)c1ccc(-c2ccc(-c3ccc(C(=N)N)cc3)o2)cc1 [FURAMIDINE] | – | – | – | >46 days | Survival [7]: >57.75 days
22 | CONC(=N)c1ccc(-c2ccc(-c3ccc(C(=N)NOC)cc3)o2)cc1 [PAFURAMIDINE] | – | – | – | – | MSD [1]: >167.8 days; Activity [13]: Active; t1/2 (Liver microsomes): 6.8 min; t1/2 (Liver [9]): 150 min
23 | CO/N=C(\N)c1ccc(-c2ccc(-c3ccc(/C(N)=N/OC)cn3)o2)cc1 | – | – | – | – | MSD [1]: >180 days; Activity [3]: Active
24 | CO/N=C(\N)c1ccc(-c2cncc(-c3ccc(/C(N)=N\OC)cn3)n2)nc1 | 20.1 µM | 120 µM | 7.39 µM | – | MSD [1]: 67.2 days; t1/2 (Liver microsomes): 70 min; Activity [3]: inactive; t1/2 (Liver [9]): 200 min
25 | CO/N=C(\N)c1ccc(-c2cncc(-c3ccc(/C(N)=N\OC)cc3)n2)cc1 | 58.7 µM | 18.9 µM | 0.41 µM | – | MSD [1]: >173.8 days; t1/2 (Liver microsomes): 8.6 min; t1/2 (Liver [9]): 26 min; MSD [15]: >180 days
